Measurements published in ChEMBL document CHEMBL5120856, “New salicylic acid derivatives, double inhibitors of glycolate oxidase and lactate dehydrogenase, as effective agents decreasing oxalate production” (Eur J Med Chem, 2022).
The source made the active and inactive calls. No cut-off for these calls is given here.

Columns and labels:
2-Hydroxyacid oxidase 1 [1] = molecular target: T1, 2-Hydroxyacid oxidase 1 (Mus musculus, UniProt Q9WU19); assay: Inhibition of N-terminal His-tagged mouse recombinant glycolate oxidase expressed in Escherichia coli BL21 (DE3) cells using glycolate as substrate preincubated for 10 mins followed by substrate addition and measured after 10 mins by Amplex red and horseradish peroxidase based fluorescence assay
T1 sequence (Q9WU19 whole entry): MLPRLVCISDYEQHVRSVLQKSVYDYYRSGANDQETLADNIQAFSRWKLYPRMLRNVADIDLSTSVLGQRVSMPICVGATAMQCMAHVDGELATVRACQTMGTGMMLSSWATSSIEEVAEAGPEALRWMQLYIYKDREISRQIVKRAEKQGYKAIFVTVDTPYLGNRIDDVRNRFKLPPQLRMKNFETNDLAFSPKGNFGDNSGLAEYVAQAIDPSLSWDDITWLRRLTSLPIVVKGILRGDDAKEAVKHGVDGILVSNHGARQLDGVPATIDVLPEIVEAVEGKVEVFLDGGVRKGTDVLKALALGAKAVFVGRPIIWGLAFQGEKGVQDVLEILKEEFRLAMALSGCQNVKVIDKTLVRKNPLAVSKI

Hepatocyte [2] = assay: Inhibition of GO/LDHA in hyperoxaluric-primary hepatocyte isolated from Agxt1 knockdown PH1 C57BL/6 mouse assessed as relative oxalate output at 10 uM measured at 24 hrs in the presence of glycolate relative to control; type: cell-based
Method in brief: (§1)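 Agxt1-/- mouse primary hepatocytes cultured with 5 mM glycolate, inhibitor at 10 μM; extracellular oxalate measured by colorimetric kit 24 and 48 h after inhibitor addition; relative oxalate = oxalate with inhibitor over oxalate without inhibitor; negative values mean below detection limit; mean of three/four replicates ± SD.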

Hepatocyte [3] = assay: Inhibition of GO/LDHA in hyperoxaluric-primary hepatocyte isolated from Hoga1-knockdown PH3 C57BL/6 mouse assessed as relative oxalate output at 10 uM measured at 24 hrs in the presence of hydroxyproline relative to control; type: cell-based
Method in brief: (§2)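 Hoga1-/- mouse primary hepatocytes challenged with 10 mM hydroxyproline, inhibitor 10 μM; extracellular oxalate measured by colorimetric kit 24 and 48 h after dosing, given as ratio to oxalate without inhibitor; negative values are below detection limit; mean of three/four replicates ± SD.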

Hepatocyte [4] = assay: Cytotoxicity against hyperoxaluric-primary hepatocyte isolated from Agxt1-knockdown PH1 C57BL/6 mouse assessed as cell death at 10 uM by MTS assay; type: toxicity, cell-based; details: hepatocytes, Agxt1-knockdown PH1, 10 µM
Method in brief: (§3)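 Primary hepatocytes from Agxt1-/- (PH1, 5 mM glycolate), Grhpr-/- (PH2, 10 mM glycolate) or Hoga1-/- (PH3, 10 mM hydroxyproline) mice, incubated with inhibitor at 10 μM; viability followed through the oxalate assay by MTS tetrazolium method.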

Hepatocyte [5] = assay: Inhibition of GO/LDHA in hyperoxaluric-primary hepatocyte isolated from Hoga1-knockdown PH3 C57BL/6 mouse assessed as relative oxalate output at 10 uM measured at 48 hrs in the presence of hydroxyproline relative to control; type: cell-based; method in brief: as §2
Hepatocyte [6] = assay: Cytotoxicity against hyperoxaluric-primary hepatocyte isolated from Grhpr-knockdown PH2 C57BL/6 mouse assessed as cell death at 10 uM by MTS assay; type: toxicity, cell-based; details: hepatocytes, Grhpr-knockdown PH2 (primary hyperoxaluria type 2); method in brief: as §3
Hepatocyte [7] = assay: Inhibition of GO/LDHA in hyperoxaluric-primary hepatocyte isolated from Agxt1 knockdown PH1 C57BL/6 mouse assessed as relative oxalate output at 10 uM measured at 48 hrs in the presence of glycolate relative to control; type: cell-based; method in brief: as §1
Hepatocyte [8] = assay: Inhibition of GO/LDHA in hyperoxaluric-primary hepatocyte isolated from Grhpr-knockdown PH2 C57BL/6 mouse assessed as relative oxalate output at 10 uM measured at 24 hrs in the presence of glycolate relative to control; type: cell-based
Method in brief: (§4)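 Grhpr-/- mouse primary hepatocytes cultured with 10 mM glycolate, inhibitor at 10 μM; extracellular oxalate determined colorimetrically at 24 and 48 h post-treatment, expressed relative to untreated medium (RO); negative RO means below detection limit; three/four replicates, mean ± SD.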

Hepatocyte [9] = assay: Inhibition of GO/LDHA in hyperoxaluric-primary hepatocyte isolated from Grhpr-knockdown PH2 C57BL/6 mouse assessed as relative oxalate output at 10 uM measured at 48 hrs in the presence of glycolate relative to control; type: cell-based; method in brief: as §4
[10] = molecular target: T2, Prostaglandin G/H synthase 2 (Homo sapiens, UniProt P35354); assay: Inhibition of human COX-2 using arachidonic acid as substrate measured every 60 sec for 10 mins by fluorescence based assay
T2 sequence (P35354 whole entry): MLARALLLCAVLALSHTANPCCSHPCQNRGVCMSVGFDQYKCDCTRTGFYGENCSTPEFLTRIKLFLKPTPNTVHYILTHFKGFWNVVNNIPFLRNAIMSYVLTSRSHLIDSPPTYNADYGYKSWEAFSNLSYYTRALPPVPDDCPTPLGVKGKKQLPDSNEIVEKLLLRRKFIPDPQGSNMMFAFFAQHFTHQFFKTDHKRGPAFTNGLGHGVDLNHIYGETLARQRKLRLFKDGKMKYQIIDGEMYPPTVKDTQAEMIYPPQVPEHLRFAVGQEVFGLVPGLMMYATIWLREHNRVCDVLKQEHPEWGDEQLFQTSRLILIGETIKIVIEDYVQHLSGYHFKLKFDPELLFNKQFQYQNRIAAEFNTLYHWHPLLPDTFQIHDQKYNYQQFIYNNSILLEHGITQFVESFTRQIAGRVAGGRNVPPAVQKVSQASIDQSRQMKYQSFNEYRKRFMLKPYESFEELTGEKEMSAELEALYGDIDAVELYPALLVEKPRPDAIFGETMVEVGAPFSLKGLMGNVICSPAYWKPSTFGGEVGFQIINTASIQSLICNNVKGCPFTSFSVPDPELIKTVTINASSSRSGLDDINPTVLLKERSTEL

2-Hydroxyacid oxidase 1 [11] = molecular target: T3, 2-Hydroxyacid oxidase 1 (Homo sapiens, UniProt Q9UJM8); assay: Inhibition of N-terminal His-tagged human recombinant glycolate oxidase expressed in Escherichia coli BL21 (DE3) cells using glycolate as substrate preincubated for 10 mins followed by substrate addition and measured after 10 mins by Amplex red and horseradish peroxidase based fluorescence assay
T3 sequence (Q9UJM8 whole entry): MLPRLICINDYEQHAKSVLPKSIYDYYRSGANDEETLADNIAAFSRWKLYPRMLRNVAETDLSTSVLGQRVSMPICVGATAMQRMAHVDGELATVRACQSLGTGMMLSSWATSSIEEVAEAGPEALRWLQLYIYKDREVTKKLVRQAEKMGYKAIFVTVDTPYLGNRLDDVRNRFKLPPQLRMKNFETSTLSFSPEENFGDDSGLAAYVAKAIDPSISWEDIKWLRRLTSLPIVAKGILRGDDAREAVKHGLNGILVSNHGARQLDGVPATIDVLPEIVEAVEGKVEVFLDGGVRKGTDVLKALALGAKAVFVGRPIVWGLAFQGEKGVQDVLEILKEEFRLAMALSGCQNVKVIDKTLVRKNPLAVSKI

[12] = molecular target: L-lactate dehydrogenase B chain (Homo sapiens, UniProt P07195); assay: Inhibition of human recombinant LDHB using pyruvate as substrate preincubated for 10 mins followed by substrate addition and measured every 60 sec for 10 mins in the presence of NADH by fluorescence assay
[13] = molecular target: T4, L-lactate dehydrogenase A chain (Homo sapiens, UniProt P00338); assay: Inhibition of human recombinant LDHA using pyruvate as substrate preincubated for 10 mins followed by substrate addition and measured every 60 sec for 10 mins in the presence of NADH by fluorescence assay
Hepatocyte [14] = assay: Cytotoxicity against hyperoxaluric-primary hepatocyte isolated from Hoga1-knockdown PH3 C57BL/6 mouse assessed as cell death at 10 uM by MTS assay; type: toxicity, cell-based; details: hepatocytes, Hoga1-knockdown PH3, 10 µM; method in brief: as §3
HEK293 = assay: Cytotoxicity against HEK293 cells assessed as reduction in cell viability upto 50 uM measured after 48 hrs by MTT assay; type: toxicity, cell-based; details: human, hek293, 48 h
2-Hydroxyacid oxidase 1 [15] = molecular target: T3, 2-Hydroxyacid oxidase 1; assay: Non-competitive mixed inhibition of N-terminal His-tagged human recombinant glycolate oxidase expressed in Escherichia coli BL21 (DE3) cells assessed as inhibition constant using varying concentration of glycolate as substrate measured every 60 sec for 15 mins by Amplex red and horseradish peroxidase based fluorescence assay
[16] = molecular target: T5, 2-Hydroxyacid oxidase 1 (Homo sapiens) (UniProt Q9UJM8); assay: Non-competitive mixed inhibition of N-terminal His-tagged human recombinant glycolate oxidase expressed in Escherichia coli BL21 (DE3) cells assessed as decrease in Vmax with increase in apparent Km using glycolate as substrate upto 60 microM
T5 sequence (whole entry): T3 sequence (Q9UJM8 whole entry)

[17] = molecular target: T4, L-lactate dehydrogenase A chain; assay: Non-competitive inhibition of human recombinant LDHA assessed as decrease in Vmax with no effect on Km using pyruvate as substrate upto 20 uM
[18] = molecular target: T4, L-lactate dehydrogenase A chain; assay: Non-competitive inhibition of human recombinant LDHA assessed as inhibition constant using varying concentration of pyruvate as substrate preincubated for 10 mins followed by substrate addition and measured every 60 sec for 10 mins in the presence of NADH by fluorescence assay

Chain of L-lactate dehydrogenase B chain (P07195 whole entry): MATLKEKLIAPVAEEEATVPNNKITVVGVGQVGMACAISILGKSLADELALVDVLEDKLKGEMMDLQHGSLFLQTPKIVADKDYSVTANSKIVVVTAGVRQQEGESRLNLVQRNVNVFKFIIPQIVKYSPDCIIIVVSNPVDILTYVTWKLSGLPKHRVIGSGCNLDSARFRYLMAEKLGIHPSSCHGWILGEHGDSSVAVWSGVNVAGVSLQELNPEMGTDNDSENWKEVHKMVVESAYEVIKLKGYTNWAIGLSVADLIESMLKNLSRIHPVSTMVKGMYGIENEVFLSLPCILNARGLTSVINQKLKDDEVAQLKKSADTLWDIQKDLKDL

IC50 (2-Hydroxyacid oxidase 1 [1]) | IC50 [10] | IC50 (2-Hydroxyacid oxidase 1 [11]) | IC50 [12] | IC50 [13] | Ki (2-Hydroxyacid oxidase 1 [15]) | inhibition [16] | inhibition [17] | Ki [18] | SMILES | fold change (FC) (Hepatocyte [2]) | fold change (FC) (Hepatocyte [3]) | Activity (Hepatocyte [4]) | fold change (FC) (Hepatocyte [5]) | Activity (Hepatocyte [6]) | fold change (FC) (Hepatocyte [7]) | fold change (FC) (Hepatocyte [8]) | fold change (FC) (Hepatocyte [9]) | Activity (Hepatocyte [14]) | Activity (HEK293)
1300 nM | 36000 nM | 2400 nM | 300 nM | 500 nM | – | – | – | – | C#CCCCC(=O)Nc1ccc(C(=O)c2ccc(NCc3ccc(-c4ccc(O)c(C(=O)O)c4)o3)cc2)cc1.N | 0.5 | 0.2 | Non-Toxic | 0.14 | Non-Toxic | 0.79 | 0.4 | 0.52 | Non-Toxic | Non-Toxic
3100 nM | 35000 nM | 4200 nM | 1100 nM | 600 nM | 1100 nM | Active | Active | 900 nM | N.O=C(O)c1cc(-c2ccc(CNc3ccc(Br)cc3)o2)ccc1O | 0.19 | 0.26 | Non-Toxic | 0.18 | Non-Toxic | 0.57 | 0.41 | 0.56 | Non-Toxic | Non-Toxic
